# Source: ChEMBL document CHEMBL3745671, “Discovery of N-[5-(6-Chloro-3-cyano-1-methyl-1H-indol-2-yl)-pyridin-3-ylmethyl]-ethanesulfonamide, a Cortisol-Sparing CYP11B2 Inhibitor that Lowers Aldosterone in Human Subjects” (J Med Chem, 2015)
# Activity calls are given as the source filed them. No cut-off for these calls is given here.
# Legend:
# [1] = Equilibrium solubility of the compound in buffer at pH 6.8; format: physicochemical
# Method in brief: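 Equilibrium solubility measured in buffer at pH 6.8.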
# Cynomolgus monkey [2] = assay: Decrease in ACTH-stimulated plasma cortisol level of chair-trained chronically cannulated cynomolgus monkey model at 0.03 to 3 mg/kg, po compound administered followed by ACTH challenge for 24 hrs by LC/MS/MS analysis; format: functional, organism-based; details: Macaca fascicularis
# Method in brief: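 Conscious chair-trained, chronically cannulated male cynomolgus monkeys; vascular access port via Huber needle. Baseline blood (heparin) before dosing; methylcellulose suspension po at 0.03, 0.1, 0.3 or 3 mg/kg (n=3/dose) or vehicle (n=6, same animals). ACTH(1–24) 3000 ng/kg iv 3 h post-dose; sampling 0.125–1 h post-ACTH, up to 8 h, and 23.5 and 24 h. Aldosterone and cortisol by RIA; drug by LC/MS/MS (LLOQ 0.26 nmol/L, lower values set to zero).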
# [3] = Tmax in healthy human at 100 mg/kg, po bid; format: ADME, organism-based; details: in vivo
# Method in brief: (§1)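 Double-blind, randomized, placebo-controlled study in healthy male and female volunteers aged 18-63 on a restricted sodium/potassium diet. Oral bid doses of 30, 60, 100 or 200 mg, drug:placebo 5:2. N per dose 10–17. AUCtau, Cmax and median Tmax reported; dose-normalized values are AUCtau/dose and Cmax/dose.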
# [4] = Tmax in healthy human at 200 mg/kg, po bid; format: ADME, organism-based; details: in vivo; method in brief: as §1
# [5] = Cmax in healthy human at 60 mg/kg, po bid; format: ADME, organism-based; set-up: dose 60 mg/kg, route oral; details: in vivo; method in brief: as §1
# [6] = Cmax in healthy human at 200 mg/kg, po bid; format: ADME, organism-based; set-up: dose 200 mg/kg, route oral; details: in vivo; method in brief: as §1
# Homo sapiens [7] = assay: Dose normalized AUCtau in healthy human at 30 mg/kg, po bid; format: ADME, organism-based; details: in vivo; method in brief: as §1
# Homo sapiens [8] = assay: Dose normalized AUCtau in healthy human at 200 mg/kg, po bid; format: ADME, organism-based; details: in vivo; method in brief: as §1
# Homo sapiens [9] = assay: Dose normalized Cmax in healthy human at 30 mg/kg, po bid; format: ADME, organism-based; details: in vivo; method in brief: as §1
# Homo sapiens [10] = assay: Dose normalized Cmax in healthy human at 100 mg/kg, po bid; format: ADME, organism-based; details: in vivo; method in brief: as §1
# Homo sapiens [11] = assay: Decrease in plasma aldosterone level in po dosed human administered as bid measured over 24 hrs; format: functional, organism-based
# Method in brief: (§2)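 Healthy male and female volunteers, 18-63 years, restricted sodium/potassium diet; double-blind randomized placebo-controlled, oral 30, 60, 100 or 200 mg bid (drug:placebo 5:2).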
# Homo sapiens [12] = assay: Decrease in plasma aldosterone level in human at 200 mg/kg, po bid measured over 24 hrs; format: functional; details: in the assay text read “200 mg” for “200 mg/kg”; method in brief: as §2
# Homo sapiens [13] = assay: Decrease in urinary aldosterone excretion in human at 200 mg/kg, po bid measured over 24 hrs; format: functional, Urine; details: in the assay text read “200 mg” for “200 mg/kg”; method in brief: as §2
# Cynomolgus monkey [14] = assay: Decrease in ACTH-stimulated plasma aldosterone level in chair-trained chronically cannulated cynomolgus monkey model at 3 mg/kg, po compound administered followed by ACTH challenge for 3 hrs measured by radioimmunoassay; set-up: scale not given: the % may be the effect or the level left
compound,measurement,setting,value
CCS(=O)(=O)NCc1cncc(-c2c(C#N)c3ccc(Cl)cc3n2C)c1,solubility thermodynamic,[1],< 5 µM
same,Activity,Cynomolgus monkey [2],inactive
same,Tmax,[3],4 h
same,Tmax,[4],4 h
same,Cmax,[5],173 ng/mL
same,Cmax,[6],306 ng/mL
same,AUC/dose,Homo sapiens [7],25.6 ng·h/mL/mg
same,AUC/dose,Homo sapiens [8],10.9 ng·h/mL/mg
same,Cmax/dose,Homo sapiens [9],3.9 ng/mL
same,Cmax/dose,Homo sapiens [10],1.7 ng/mL
same,Activity,Homo sapiens [11],Dose-dependent effect
same,%max,Homo sapiens [12],70%
same,%max,Homo sapiens [13],70%
same,Activity,Cynomolgus monkey [14],95%
